According to ChEMBL document CHEMBL4387722:

What was measured:
[1] = target: T1, Phosphotyrosine protein phosphatase (Mycobacterium tuberculosis, UniProt A0A045ISB3); experiment: Inhibition of Mycobacterium tuberculosis His-tagged PtpB expressed in Escherichia coli Rosetta 2 (DE3) using pNPP as substrate after 30 mins by spectrophotometric method
T1 sequence (A0A045ISB3 whole entry): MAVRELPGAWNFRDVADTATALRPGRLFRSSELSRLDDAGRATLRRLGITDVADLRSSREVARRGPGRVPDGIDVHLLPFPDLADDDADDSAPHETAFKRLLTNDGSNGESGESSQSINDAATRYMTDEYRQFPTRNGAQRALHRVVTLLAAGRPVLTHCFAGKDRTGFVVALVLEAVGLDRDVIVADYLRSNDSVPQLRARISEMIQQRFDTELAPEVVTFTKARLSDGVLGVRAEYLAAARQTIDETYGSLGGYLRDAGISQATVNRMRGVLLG

[2] = target: T2, Tyrosine-protein phosphatase non-receptor type 1 (Homo sapiens, UniProt P18031); experiment: Inhibition of human PTPN1 expressed in Escherichia coli Rosetta 2 (DE3) using pNPP as substrate after 45 mins by spectrophotometric method
T2 sequence (P18031 whole entry): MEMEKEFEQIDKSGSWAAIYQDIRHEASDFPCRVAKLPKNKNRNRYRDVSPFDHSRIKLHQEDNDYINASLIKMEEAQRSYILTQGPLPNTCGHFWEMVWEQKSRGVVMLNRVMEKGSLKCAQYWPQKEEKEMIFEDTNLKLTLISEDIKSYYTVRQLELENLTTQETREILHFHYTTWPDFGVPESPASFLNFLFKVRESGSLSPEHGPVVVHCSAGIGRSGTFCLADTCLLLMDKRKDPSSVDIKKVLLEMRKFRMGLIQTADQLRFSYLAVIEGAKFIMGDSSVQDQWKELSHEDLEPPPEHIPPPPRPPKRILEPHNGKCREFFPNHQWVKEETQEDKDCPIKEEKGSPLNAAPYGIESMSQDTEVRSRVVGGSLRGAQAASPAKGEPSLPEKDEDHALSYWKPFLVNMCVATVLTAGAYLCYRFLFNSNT

[3] = target: T3, Tyrosine-protein phosphatase non-receptor type 2 (Homo sapiens, UniProt P17706); experiment: Inhibition of human PTPN2 expressed in Escherichia coli Rosetta 2 (DE3) using pNPP as substrate after 45 mins by spectrophotometric method
T3 sequence (P17706 whole entry): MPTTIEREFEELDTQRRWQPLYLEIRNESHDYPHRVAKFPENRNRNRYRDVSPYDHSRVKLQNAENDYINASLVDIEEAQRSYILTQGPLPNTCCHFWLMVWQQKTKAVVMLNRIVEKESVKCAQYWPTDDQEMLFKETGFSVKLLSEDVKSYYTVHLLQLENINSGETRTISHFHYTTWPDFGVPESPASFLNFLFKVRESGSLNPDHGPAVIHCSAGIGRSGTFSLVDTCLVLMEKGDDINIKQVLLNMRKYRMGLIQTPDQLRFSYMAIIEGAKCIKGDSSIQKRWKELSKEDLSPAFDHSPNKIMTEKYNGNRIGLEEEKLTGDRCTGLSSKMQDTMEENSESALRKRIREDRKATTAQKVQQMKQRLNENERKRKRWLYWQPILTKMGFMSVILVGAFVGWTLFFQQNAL

[4] = target: T4, Tyrosine-protein phosphatase non-receptor type 5 (Homo sapiens, UniProt P54829); experiment: Inhibition of human PTPN5 expressed in Escherichia coli Rosetta 2 (DE3) using pNPP as substrate after 45 mins by spectrophotometric method
T4 sequence (P54829 whole entry): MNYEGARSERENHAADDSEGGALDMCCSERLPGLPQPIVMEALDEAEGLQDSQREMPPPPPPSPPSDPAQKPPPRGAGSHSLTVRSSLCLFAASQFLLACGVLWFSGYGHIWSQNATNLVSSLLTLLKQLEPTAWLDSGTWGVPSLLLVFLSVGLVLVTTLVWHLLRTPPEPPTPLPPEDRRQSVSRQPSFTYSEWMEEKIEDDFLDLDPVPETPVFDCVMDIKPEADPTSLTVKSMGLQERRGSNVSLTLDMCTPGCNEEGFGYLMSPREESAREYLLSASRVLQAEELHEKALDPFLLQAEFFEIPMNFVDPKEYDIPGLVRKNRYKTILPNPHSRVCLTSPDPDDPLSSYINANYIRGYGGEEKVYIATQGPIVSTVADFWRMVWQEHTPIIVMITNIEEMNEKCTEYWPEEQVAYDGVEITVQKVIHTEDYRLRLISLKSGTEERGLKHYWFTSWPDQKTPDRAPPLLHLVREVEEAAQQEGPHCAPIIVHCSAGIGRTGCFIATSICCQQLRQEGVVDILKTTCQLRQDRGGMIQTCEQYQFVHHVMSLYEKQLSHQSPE

[5] = system: Mycobacterium tuberculosis; experiment: Antitubercular activity against Mycobacterium tuberculosis H37Rv after 5 days at 200 uM relative to control; type: functional; conditions: 120 h
Outline: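 M. tuberculosis grown in liquid culture with compound at a fixed 200 μM for 5 days. Growth inhibition expressed as percent of control.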

[6] = system: Mycobacterium tuberculosis; experiment: Antitubercular activity against Mycobacterium tuberculosis H37Rv after 5 days; type: functional, organism-based; conditions: 120 h
[7] = Inhibition of refolded rhodanese (unknown origin) preincubated with Escherichia coli GroEL/GroES for 60 mins by measuring rhodanese enzyme activity followed by compound addition by Fe(SCN)3 dye based spectrometric analysis; design: species or system Homo sapiens
[8] = target: T5, Malate dehydrogenase, mitochondrial (Sus scrofa, UniProt P00346); experiment: Inhibition of refolded pig heart mitochondrial MDH preincubated with Escherichia coli GroEL/GroES for 45 mins using sodium mesoxalate as substrate followed by compound addition and measured after 20 to 30 mins by spectrometric analysis
T5 sequence (P00346 whole entry): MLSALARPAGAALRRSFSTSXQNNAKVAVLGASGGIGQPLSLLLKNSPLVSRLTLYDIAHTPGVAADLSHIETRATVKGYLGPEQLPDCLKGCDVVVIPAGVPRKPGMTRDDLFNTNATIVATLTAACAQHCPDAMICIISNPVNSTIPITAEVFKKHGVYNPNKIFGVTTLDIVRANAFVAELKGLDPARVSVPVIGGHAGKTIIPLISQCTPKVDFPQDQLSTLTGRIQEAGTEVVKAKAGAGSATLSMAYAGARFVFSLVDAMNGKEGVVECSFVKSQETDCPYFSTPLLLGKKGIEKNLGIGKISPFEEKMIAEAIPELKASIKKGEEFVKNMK

[9] = target: T6, E. coli GroEL/ES (Escherichia coli, UniProt P0A6F5); experiment: Inhibition of Escherichia coli GroEL expressed in Escherichia coli DH5alpha/Escherichia coli GroES expressed in Escherichia coli BL21 (DE3) assessed as reduction in GroEL/GroES-mediated denatured rhodanese refolding by measuring rhodanese enzyme activity after 45 mins by Fe(SCN)3 dye based spectrometric analysis
[10] = target: T6, E. coli GroEL/ES; experiment: Inhibition of Escherichia coli GroEL expressed in Escherichia coliDH5alpha/Escherichia coli GroES expressed in Escherichia coli BL21 (DE3) assessed as reduction in GroEL/GroES-mediated denatured pig heart mitochondrial MDH refolding by measuring MDH enzyme activity using sodium mesoxalate as substrate after 20 to 40 mins by spectrometric analysis
[11] = target: HSP60/HSP10 (Homo sapiens, UniProt P10809); experiment: Inhibition of human HSP60 expressed in Escherichia coli Rosetta 2(DE3)/human HSP10 expressed in Escherichia coli Rosetta 2(DE3) pLysS cells assessed as reduction in HSP60/HSP10-mediated denatured pig heart mitochondrial MDH refolding by measuring MDH enzyme activity using sodium mesoxalate as substrate after 40 to 60 mins by spectrometric analysis
[12] = Cytotoxicity against human THLE3 cells assessed as reduction in cell viability after 48 hrs by Alamar blue assay; type: cell-based
Outline: (§1)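 Alamar Blue viability read-out. Human liver (THLE-3) and kidney (HEK 293) cells incubated with compound for 48 h. Tested in dose-response to derive CC50.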

[13] = Cytotoxicity against human HEK293 cells assessed as reduction in cell viability after 48 hrs by Alamar blue assay; type: cell-based; outline: as §1

T6 sequence (P0A6F5 whole entry, looked up): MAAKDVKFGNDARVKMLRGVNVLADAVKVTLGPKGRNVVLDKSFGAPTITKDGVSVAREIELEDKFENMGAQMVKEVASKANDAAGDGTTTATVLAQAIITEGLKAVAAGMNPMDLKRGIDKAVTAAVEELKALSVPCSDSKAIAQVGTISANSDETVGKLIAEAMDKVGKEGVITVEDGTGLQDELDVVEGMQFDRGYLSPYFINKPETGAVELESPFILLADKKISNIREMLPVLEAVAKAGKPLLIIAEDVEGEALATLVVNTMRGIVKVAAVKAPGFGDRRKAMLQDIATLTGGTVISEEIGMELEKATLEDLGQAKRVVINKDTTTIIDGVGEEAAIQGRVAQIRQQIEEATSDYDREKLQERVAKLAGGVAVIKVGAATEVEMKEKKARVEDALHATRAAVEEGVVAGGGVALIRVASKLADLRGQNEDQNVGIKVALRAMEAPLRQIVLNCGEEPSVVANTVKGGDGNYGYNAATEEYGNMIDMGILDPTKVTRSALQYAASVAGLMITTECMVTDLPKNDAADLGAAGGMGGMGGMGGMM
HSP60/HSP10, sequence (P10809 whole entry): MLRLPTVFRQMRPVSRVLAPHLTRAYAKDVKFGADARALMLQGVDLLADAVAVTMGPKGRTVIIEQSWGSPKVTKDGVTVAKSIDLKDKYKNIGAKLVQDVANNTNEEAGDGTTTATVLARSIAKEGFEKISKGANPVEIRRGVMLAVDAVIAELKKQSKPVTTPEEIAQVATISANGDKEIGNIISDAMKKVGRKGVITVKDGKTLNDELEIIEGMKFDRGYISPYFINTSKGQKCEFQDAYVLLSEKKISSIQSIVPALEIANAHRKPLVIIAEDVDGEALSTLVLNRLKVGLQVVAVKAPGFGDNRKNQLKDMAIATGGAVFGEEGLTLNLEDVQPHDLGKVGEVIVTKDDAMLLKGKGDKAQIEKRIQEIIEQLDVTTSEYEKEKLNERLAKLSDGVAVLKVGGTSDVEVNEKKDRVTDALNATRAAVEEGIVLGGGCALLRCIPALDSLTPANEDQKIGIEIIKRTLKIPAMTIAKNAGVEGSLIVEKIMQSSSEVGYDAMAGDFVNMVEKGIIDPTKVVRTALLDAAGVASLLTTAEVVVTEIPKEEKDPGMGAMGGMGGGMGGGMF
HSP60/HSP10, sequence (P61604 whole entry, further chain): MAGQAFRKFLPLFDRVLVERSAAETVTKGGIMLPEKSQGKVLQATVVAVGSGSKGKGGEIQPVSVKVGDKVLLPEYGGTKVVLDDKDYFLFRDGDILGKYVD

Compound	IC50 [1]	IC50 [2]	IC50 [3]	IC50 [4]	inhibition at 200 µM [5]	EC50 [6]	IC50 [7]	IC50 [8]	IC50 [9]	IC50 [10]	IC50 [11]	CC50 at 48 h [12]	CC50 at 48 h [13]
O=S(=O)(Nc1ccc(-c2nc3ccccc3o2)cc1)c1ccc(C(F)(F)F)cc1	52 µM	35 µM	38 µM	39 µM	78%	161 µM	> 100 µM	> 63 µM	159 µM	77 µM	50 µM	71 µM	94 µM
Cc1ccc(S(=O)(=O)Nc2ccc3oc(-c4ccccc4)nc3c2)cc1	68 µM	48 µM	49 µM	39 µM	87%	172 µM	> 100 µM	> 63 µM	157 µM	> 100 µM	> 100 µM	53 µM	75 µM
O=S(=O)(Nc1ccc(-c2nc3ccccc3o2)cc1)c1ccccc1C(F)(F)F	58 µM	44 µM	61 µM	53 µM	58%	> 200 µM	> 100 µM	> 63 µM	166 µM	75 µM	74 µM	91 µM	> 100 µM
C=Cc1ccc(S(=O)(=O)Nc2ccc3oc(-c4ccccc4)nc3c2)cc1	51 µM	45 µM	46 µM	35 µM	86%	151 µM	> 100 µM	> 63 µM	175 µM	> 100 µM	> 100 µM	50 µM	53 µM
O=S(=O)(Nc1ccc(-c2nc3ccccc3o2)cc1)c1ccc(F)cc1	64 µM	68 µM	76 µM	59 µM	83%	144 µM	> 100 µM	> 63 µM	224 µM	93 µM	73 µM	77 µM	> 100 µM
O=S(=O)(Nc1ccc(-c2nc3ccccc3o2)cc1)c1cccc(F)c1	91 µM	62 µM	80 µM	54 µM	80%	185 µM	> 100 µM	> 63 µM	225 µM	92 µM	71 µM	> 100 µM	> 100 µM
